These results are taken from ChEMBL document CHEMBL4725302, “Isosteres of ester derived glucose uptake inhibitors” (Bioorg Med Chem Lett, 2020).

The test system of series [1] is NCI-H1299. In words: Antiproliferative activity against human NCI-H1299 cells assessed as reduction in cell viability at 30 uM incubated for 48 hrs by MTT assay relative to control. Format: functional. In short, it runs like this:
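H1299 cells seeded at 5,000 per well, exposed in hexads to compound at 30 µM or DMSO (<0.5% v/v) for 48 h. MTT then added for 4 h and absorbance read at 570 nm. Conditions run in triplicate, quadruplicate or hexad, experiment repeated at least once; mean ± standard deviation.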
In general terms: Formazan colour is commonly taken as a measure of viable cells.

A short description of series [2]: Inhibition of glucose uptake in human NCI-H1299 cells at 30 uM incubated for 10 mins followed by […][3H]2-deoxyglucose and glucose addition and measured after 30 mins by scintillation counting method relative to control. Format: functional. Conditions: NCI-H1299, 10 min. In short, it runs like this:
(§1)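 H1299 cells held 2 h in serum-free medium, then 30 min in KRP buffer. Treated ±30 µM compound for 10 min, then 37 MBq/L [3H]2-deoxyglucose plus 1 mmol/L glucose in KRP for 30 min uptake. Washed twice with ice-cold PBS, lysed in NaOH, radioactivity by scintillation counting. Replicates triplicate to hexad, repeated at least once; mean ± standard deviation.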

Series [3] relates to NCI-H1299. In words: Antiproliferative activity against human NCI-H1299 cells assessed as reduction in cell viability incubated for 48 hrs by MTT assay. Format: functional, cell-based. The note with it: NCI-H1299, 48 h.
Series [4] is described as follows: Inhibition of glucose uptake in human NCI-H1299 cells incubated for 10 mins followed by […][3H]2-deoxyglucose and glucose addition and measured after 30 mins by scintillation counting method. Format: functional, cell-based. In short, it runs like this:
as §1

Series [5] in a line: Stability in human serum assessed as reduction in A549 cell viability at 30 uM measured upto 72 hrs by resazurin assay. The class given is cell-free. In short, it runs like this: (§2)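 Compound at 30 µM preincubated at 37 °C in DMEM with 10% FBS and 1% Pen/Strep for 0, 1, 2, 4, 6, 9, 12, 24, 48 and 72 h. This medium then applied for 24 h to 5 x 10^3 A549 cells (grown overnight, washed twice with PBS). Resazurin added for 30 min, fluorescence Ex 560/Em 590, normalized to DMSO mock.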
In general terms: Alamar Blue is a resazurin reagent that responds to reducing activity.

The nature of series [6]: Stability in human serum assessed as compound remaining incubated for 1 hr. Conditions: read-out: Stabilty. Format: ADME, cell-free.
A short description of series [7]: Stability in human serum assessed as reduction in A549 cell viability at 30 uM measured upto 12 hrs by resazurin assay. The class given is cell-free. In short, it runs like this:
as §2

The test system of series [8] is A549. In words: Antitumor activity in human A549 cells xenografted in NU/J mouse assessed as reduction in tumor volume at 10 mg/kg, ip administered for 10 weeks and measured for every 7 day relative to control. The class given is functional. More on the design: scale not given: the % may be the effect or the level left. (In general: A xenograft is tissue or cells of one species grown in another, often human tumour cells in immunodeficient mice.)

For orientation: inhibition means the relative decrease from the control value, in per cent. Regarding `Cc1ccc(O)cc1CNc1ccc(Cl)cc1NCc1cc(O)ccc1C`, the values for the inhibition at 30 µM in series [1] and in series [2] were 46.3% and 82.9%, respectively.

On to `O=C(Nc1ccc(F)cc1NC(=O)c1cccc(O)c1)c1cccc(O)c1`, for which the inhibition at 30 µM in series [1] was found to be 5.7%; in series [2] it was 89.7%.

As for `O=C(Nc1ccc(Cl)cc1NC(=O)c1ccc(Cl)c(O)c1)c1ccc(Cl)c(O)c1`, the inhibition at 30 µM in series [1] was found to be 19%; in series [2], 85.2%.

On to `Oc1cccc(CNc2ccc(Cl)cc2NCc2cccc(O)c2)c1`, for which the inhibition at 30 µM in series [1] is 56.6%; in series [2], 52.2%.

Broadly, the IC50 is the midpoint of a concentration-inhibition curve. As for `Cc1ccc(CNc2ccc(Cl)cc2NCc2ccc(C)c(O)c2)cc1O`, the IC50 in series [3] came to 7 µM; in series [4], 1.9 µM. Moreover, the results for the inhibition at 30 µM in series [1] and in series [2] were 77.5% and 93.7%, respectively. Besides, in series [5], the Stabilty result was “Stable”.

For the molecule `Oc1cccc(SCc2cccc(F)c2CSc2cccc(O)c2)c1`, the inhibition at 30 µM is -2% in series [1] and 98.1% in series [2].

For `COc1ccc(CNc2ccc(Cl)cc2NCc2ccc(OC)c(O)c2)cc1O`, the inhibition at 30 µM was determined as 22% in series [1] and 42.2% in series [2].

As to `Oc1cccc(COc2ccc(Cl)cc2OCc2cccc(O)c2)c1`, the inhibition at 30 µM in series [1] was 14.3%; in series [2], 91.2%.

Regarding `[O-][S+](Cc1cccc(F)c1C[S+]([O-])c1cccc(O)c1)c1cccc(O)c1` (configuration not stated), the results for the inhibition at 30 µM in series [1] and in series [2] were 0.2% and 17.2%, respectively.

For `O=C(Oc1cccc(F)c1OC(=O)c1cccc(O)c1)c1cccc(O)c1`, in series [6], the remaining at 1 h was 25%. Besides, the Stabilty entry in series [7] is on record as “Unstable”. Moreover, the Activity in series [8] is recorded as 70%. The values for the inhibition at 30 µM in series [1] and in series [2] were 56.9% and 92.8%, respectively.

With `Oc1cc(CNc2ccc(Cl)cc2NCc2ccc(Cl)c(O)c2)ccc1Cl`, the results for the inhibition at 30 µM in series [1] and in series [2] were 70.9% and 52.4%, respectively.

Regarding `Cc1cc(O)cc(C(=O)Nc2ccc(Cl)cc2NC(=O)c2cc(C)cc(O)c2)c1`, the inhibition at 30 µM in series [1] turned out to be 84.7%; in series [2], 61.4%.

Consider `Oc1cc(CNc2ccc(Cl)cc2NCc2ccc(Br)c(O)c2)ccc1Br`, for which the inhibition at 30 µM in series [1] was found to be 74.1%; in series [2], 69.1%.

Consider `COc1ccc(C(=O)Nc2ccc(Cl)cc2NC(=O)c2ccc(OC)c(O)c2)cc1O`, for which the inhibition at 30 µM in series [1] amounted to 26%; in series [2] it was 39.5%.

Turning to `O=C(Nc1ccc(Cl)cc1NC(=O)c1ccc(Br)c(O)c1)c1ccc(Br)c(O)c1`, the inhibition at 30 µM in series [1] was 54.6%; in series [2], 97.3%.

`O=C(Nc1ccc(Cl)cc1NC(=O)c1cc(O)cc(Cl)c1)c1cc(O)cc(Cl)c1`: the inhibition at 30 µM in series [1] came out at 61.3%; in series [2], 60.6%.

As to `Cc1ccc(O)cc1C(=O)Nc1ccc(Cl)cc1NC(=O)c1cc(O)ccc1C`, the inhibition at 30 µM in series [1] and in series [2] was 21% throughout.

Take `O=C(Nc1cccc(F)c1NC(=O)c1cccc(O)c1)c1cccc(O)c1`: the inhibition at 30 µM in series [1] stood at 33.4%; in series [2], 20%.

Turning to `O=C(Nc1ccc(Cl)cc1NC(=O)c1cc(O)ccc1Cl)c1cc(O)ccc1Cl`, the inhibition at 30 µM in series [1] is 45.3%; in series [2] it was 89.9%.

As for `Oc1cccc(OCc2cccc(F)c2COc2cccc(O)c2)c1`, the inhibition at 30 µM in series [1] was -1.4%; in series [2], 89.5%.

`Oc1cccc(COc2cccc(F)c2OCc2cccc(O)c2)c1`: the inhibition at 30 µM in series [1] stood at 10.6%; in series [2], 92.6%.

Consider `Cc1ccc(C(=O)Nc2ccc(Cl)cc2NC(=O)c2ccc(C)c(O)c2)cc1O`, for which the inhibition at 30 µM in series [1] worked out at 55%; in series [2], 84.8%.

`Oc1cc(Cl)cc(CNc2ccc(Cl)cc2NCc2cc(O)cc(Cl)c2)c1`: the inhibition at 30 µM came out at 47.6% in series [1] and 81.7% in series [2].

With `Cc1cc(O)cc(CNc2ccc(Cl)cc2NCc2cc(C)cc(O)c2)c1`, the inhibition at 30 µM worked out at 60.4% in series [1] and 75% in series [2].

Regarding `Oc1cccc(CNc2cccc(F)c2NCc2cccc(O)c2)c1`, the inhibition at 30 µM in series [1] amounted to 5%; in series [2], 54.8%.

Regarding `Oc1cccc(CNc2ccc(F)cc2NCc2cccc(O)c2)c1`, the inhibition at 30 µM worked out at 37.7% in series [1] and 39.2% in series [2].

For `Oc1ccc(Cl)c(CNc2ccc(Cl)cc2NCc2cc(O)ccc2Cl)c1`, the inhibition at 30 µM in series [1] came out at 70.8%; in series [2], 80.7%.

For the molecule `O=C(Nc1ccc(Cl)cc1NC(=O)c1cccc(O)c1)c1cccc(O)c1`, the inhibition at 30 µM in series [1] was 5.9%; in series [2], 83.7%.

For `Oc1cccc(CCc2cccc(F)c2CCc2cccc(O)c2)c1`, the values for the inhibition at 30 µM in series [1] and in series [2] were -22.7% and 60.7%, respectively.

For `O=S(=O)(Cc1cccc(F)c1CS(=O)(=O)c1cccc(O)c1)c1cccc(O)c1`, the inhibition at 30 µM is 11.8% in series [1] and 61.4% in series [2].

In the case of `O=C(Nc1ccc(Cl)cc1NC(=O)c1ccc(F)c(O)c1)c1ccc(F)c(O)c1`, the inhibition at 30 µM came to 25.7% in series [1] and 47.8% in series [2].

On to `O=C(Oc1cccc(O)c1)c1cccc(F)c1C(=O)Oc1cccc(O)c1`, for which the results for the inhibition at 30 µM in series [1] and in series [2] were 15.3% and 78.2%, respectively.

With `Oc1cc(CNc2ccc(Cl)cc2NCc2ccc(F)c(O)c2)ccc1F`, the inhibition at 30 µM in series [1] is 22.1%; in series [2] it was 24.1%.
